Source: PubChem BioAssay
PG9 binder – small molecules binding HIV-1 gp120 antibody PG9 | TR-FRET gp120-PG9 antibody binding | inhibition, % at 6.7 µM | 360,000 tested, 0.43% active | AID 624416; in the data active = inhibition above about 8.5%
SKN-1 block – inhibitors of C. elegans SKN-1. C. elegans VP596 Pgst-4::GFP/RFP ratio, acrylamide-induced, 24 h. inhibition, % at 21.8 µM. 360,000 tested, 0.49% active. AID 624304;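 active = interference check ratio from 0.5 to 1.5 plus GFP to RFP signal ratio inhibition reaching or exceeding a fixed threshold, cut at about 30% in these data, passing the limit was not always enough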
NR2E3 ag-1 – NR2E3 (human) agonism; Q9Y5X4; GST-NR2E3/biotin-RetCOR TR-FRET, 1536-well; inhibition of corepressor binding, % at 4.78 µM; 320,000 tested, 0.12% active; AID 2300;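 active = percent inhibition above the cutoff of mean plus 3 SD of all tested compounds, set per screening campaign, cut at about 20% in these data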
Target sequence (Q9Y5X4 whole entry, looked up): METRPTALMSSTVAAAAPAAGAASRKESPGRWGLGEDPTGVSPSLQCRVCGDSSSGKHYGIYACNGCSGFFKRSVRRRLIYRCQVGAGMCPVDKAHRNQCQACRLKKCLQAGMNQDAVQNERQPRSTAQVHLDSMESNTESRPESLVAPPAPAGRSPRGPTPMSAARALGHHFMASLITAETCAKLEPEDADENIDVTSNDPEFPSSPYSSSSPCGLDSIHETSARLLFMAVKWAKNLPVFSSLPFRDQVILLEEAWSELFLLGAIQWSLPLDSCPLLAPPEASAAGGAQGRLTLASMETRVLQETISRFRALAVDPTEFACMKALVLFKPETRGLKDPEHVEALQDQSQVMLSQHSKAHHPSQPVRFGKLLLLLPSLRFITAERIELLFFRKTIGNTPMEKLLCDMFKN
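system = GST-tagged NR2E3 plus biotinylated RetCOR corepressor | input = 1.35 nM GST-NR2E3 | also added = 7 nM biotin-RetCOR | schedule = 5 h incubation at 4 °C | measured by = TR-FRET with europium anti-GST and streptavidin-D2, 340 nm excitation | read-out = percent loss of FRET ratio relative to control wells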
NR2E3 ag-2 – human photoreceptor-specific nuclear receptor agonism; inhibition of corepressor binding, % at 3.98 µM; 360,000 tested, 0.35% active; AID 602229; CHO-S Gal4-NCOR/VP16-NR2E3 two-hybrid, luciferase;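 active = inhibition above the mean of all tested compounds plus 3 SD, cut at about 70% in these data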;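 also: higher means lower luciferase signal from less NR2E3 corepressor binding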
NR1D1 modulator – Rev-erb alpha (human) modulation; 370,000 tested, 0.79% active; AID 1259318; Rev-erbα–FITC-DNA binding, fluorescence polarization, 90 min; activity, % at 10 µM; P20393;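 active = activity above about 14%, limit read from the data; passing the limit was not always enough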
MT1-MMP act inh – inhibitors of human MT1-MMP activation; P50281; HT1080 RFP-PRO-GFP cells, GFP/RFP ratio fluorescence, overnight; percent of plate control window, DMSO zero; GFP/RFP ratio change, % at 20 µM; 360,000 tested, 0.061% active; AID 651647;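 active = GFP/RFP ratio change of at least 30% with cell ATP level not reduced by more than half and red fluorescence within 50% of control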
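Assay system: HT1080 RFP-PRO-GFP cells | Dosing: 20 µM single dose, 1% DMSO | Incubation: Cells overnight before dosing, compound overnight, 37 °C, 5% CO2 | Evaluation: GFP/RFP fluorescence ratio | Control set: DMSO-only wells and HT1080 RFP-L50D-GFP cell wells as references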
Each line names hits and unclear results; the compound was inactive in the other large screens. Hits are enriched below; roughly 1.9% of the tested compounds scored in any of these assays.

Cc1cc([N+](=O)[O-])ccc1NCc1ccccc1	SKN-1 block 37 (no result: PG9 binder, NR1D1 modulator)
CN(Cc1ccccc1)C(=O)OCc1cn(Cc2cccc(C(F)(F)F)c2)nn1	none (no result: PG9 binder, SKN-1 block, NR2E3 ag-1, NR2E3 ag-2, MT1-MMP act inh)
O=C(NCc1cccs1)c1cc(-c2ccccc2)nc2ccccc12	none
COC(=O)C1=C(C)N(C)C(=NCc2ccc(OC)cc2)NC1c1ccc(F)cc1 (stereo not given)	none (no result: SKN-1 block, NR2E3 ag-1, NR2E3 ag-2, MT1-MMP act inh)
COc1cccc(NC(=O)CN2CCc3ccccc3C2)c1	SKN-1 block 35
O=C(/C=C/Nc1ccc(F)c(F)c1)c1cccs1	SKN-1 block 43.7
CSc1ccc(-c2nnn(Cc3ccc(Br)cc3)n2)cc1	SKN-1 block 36
CCCCCCCCN1C(=O)N2Cc3cc(F)ccc3C2CS1(=O)=O (stereo not given)	none (no result: PG9 binder, SKN-1 block, NR2E3 ag-1, NR2E3 ag-2, MT1-MMP act inh)
Cc1c(C(=O)Nc2ccncc2)sc2nc(-c3ccccc3)cn12	none
COc1ccc(-c2ccc3c(n2)CCCN3S(=O)(=O)c2ccccc2)cc1	none (no result: SKN-1 block, NR2E3 ag-1, NR2E3 ag-2, MT1-MMP act inh)
O=C(NCCc1ccccc1)c1ccc2c(c1)OCCO2	none
CC1CCc2c(sc(NC(=O)CSc3nc4c(c(C(F)(F)F)n3)CCc3ccccc3-4)c2C(N)=O)C1 (stereo not given)	none
CCCC1(C(=O)OCC)NC(c2ccc(N(C)C)cc2)C2C(=O)N(c3ccccc3)C(=O)C21 (stereo not given)	SKN-1 block 38
NS(=O)(=O)c1ccc(N2CCCCS2(=O)=O)cc1	none (no result: PG9 binder, SKN-1 block, NR2E3 ag-1, NR2E3 ag-2, MT1-MMP act inh)
CCC(C)[C@H](NC(=O)[C@H](Cc1ccccc1)NC(=O)OC(C)(C)C)C(=O)NCc1ccccc1Br (stereo not given in full)	none (no result: PG9 binder, SKN-1 block, NR2E3 ag-1, NR2E3 ag-2, MT1-MMP act inh)
COc1ccc(N=Cc2cc(Cc3ccccc3Cl)cc([N+](=O)[O-])c2O)cc1OC	SKN-1 block 38 (no result: PG9 binder, NR1D1 modulator)
CCc1nc2ccccc2n1CC(=O)N(C(C)CC)C1CCS(=O)(=O)C1 (stereo not given)	SKN-1 block 46.7
O=c1ccc(-c2ccc(S(=O)(=O)N3CCCCC3)o2)n[nH]1	none
O=[N+]([O-])c1cccc(-c2noc(-c3ccco3)n2)c1	SKN-1 block 53
c1ccc(-c2nc(CSc3nnc(-c4cccs4)o3)cs2)cc1	SKN-1 block 29.1
COc1cc(/C=C/C(=O)OCC(=O)NCCc2ccccc2)cc(OC)c1OC	none
CNc1nc(-c2ccccn2)nnc1-c1ccccc1	none
Cc1cccc(NC(=O)NCc2ccc3c(c2)cc(C)n3C)c1	SKN-1 block 49
COc1cccc(C(C(=O)NCc2ccccc2)N2CCN(C(=O)C3CCCO3)CC2)c1OC (stereo not given)	none (no result: NR2E3 ag-1, NR2E3 ag-2)
O=[N+]([O-])c1cccc(-c2nc(-c3ccccc3)no2)c1	none
Cc1ccc(-c2nnc(-c3cccs3)o2)cc1	SKN-1 block 36.5
C=C1CC[C@H](O)C/C1=C/C=C1\CCC[C@]2(C)C([C@H](C)/C=C/[C@H](C)C(C)C)CC[C@@H]12 (stereo not given in full)	none (no result: PG9 binder, SKN-1 block, NR2E3 ag-1, NR2E3 ag-2, MT1-MMP act inh)
COc1ccc(/C=N/n2c(=O)[nH]c3c([nH]c4ccc(Br)cc43)c2=O)cc1CN1CCOCC1	SKN-1 block 37
Clc1ccc2oc(-c3ccccc3)nc2c1	none
CCn1c(SCC(=O)NC2CCCCC2)nnc1-c1cc2cccc(OC)c2o1	SKN-1 block 45
COCCN(C(=O)/C=C/c1cccc([N+](=O)[O-])c1)c1c(N)n(Cc2ccccc2)c(=O)[nH]c1=O	none
Cn1nc(C(=O)N2CCN(S(=O)(=O)c3ccccc3)CC2)c2ccccc2c1=O	SKN-1 block 38
CCOC(=O)[C@@]12CCCC3=C1N(CCC3)C(=O)[C@H]2CC(=O)N1CCN(C(=O)c2ccco2)CC1	none (no result: PG9 binder, SKN-1 block, NR2E3 ag-1, NR2E3 ag-2, MT1-MMP act inh)
Brc1ccc(-c2csc(-c3ccncc3)n2)cc1	SKN-1 block 40
Cc1ccc(NC2=C/C(=N/S(=O)(=O)c3cccs3)c3ccccc3C2=O)cc1	none
COC(=O)C1CN(CC(C)C)CCS(=O)(=O)N1Cc1ccc(OC)cc1 (stereo not given)	none (no result: PG9 binder, SKN-1 block, NR2E3 ag-1, NR2E3 ag-2, MT1-MMP act inh)
CCCC(=O)NCc1ccc2c(c1)cc(C)n2C	none
CCN(CC)C(=O)Oc1ccc(Br)c2ccccc12	SKN-1 block 37
CC(=O)N(c1nc2ccccc2s1)N1C(=O)c2ccccc2C1=O	none (no result: SKN-1 block, NR2E3 ag-1, NR2E3 ag-2, MT1-MMP act inh)
CC(C)C[C@@H]1COc2cc(F)ccc2S(=O)(=O)N1C	none (no result: PG9 binder, SKN-1 block, NR2E3 ag-1, NR2E3 ag-2, MT1-MMP act inh)
COc1cccc(-c2nc(-c3cccs3)no2)c1	SKN-1 block 46
C[C@H]1CN(C[C@H](Cc2ccccc2)C(=O)NCC(=O)O)CC[C@@]1(C)c1cccc(O)c1	none (no result: PG9 binder, SKN-1 block, NR2E3 ag-1, NR2E3 ag-2, MT1-MMP act inh)
CCCCCc1ccc(S(=O)(=O)NCCc2ccncc2)cc1	NR2E3 ag-2 88
CCN(CC)c1ccc(/C=C2/C(=O)c3ccc(C(=O)O)cc3C2=O)cc1	SKN-1 block 52
CCCNc1c(F)c(F)c2c(C)c3ccccc3nc2c1F	SKN-1 block 39
C=CCn1c(=O)c2ccccc2n2c(SCc3nc4ccccc4s3)nnc12	none
CCCn1nc(C(=O)Nc2cc(OCC)c(N3CCOCC3)cc2OCC)c2ccccc2c1=O	none (no result: NR2E3 ag-1)
Cc1ccc(Nc2nc(N)nc(CSc3nnc(-c4ccncc4)o3)n2)cc1	SKN-1 block 46.1
c1ccc(-c2nc(-c3cccnc3)cs2)cc1	none (no result: NR2E3 ag-1)
Cc1c(C#N)c(O)n(CCO)c(=O)c1N=Nc1ccc(S(N)(=O)=O)cc1	none
Cc1ccc(Nc2nc(CSc3nnc(-c4cccs4)o3)cs2)cc1	SKN-1 block 35.0
O=C1C(Nc2ccccc2)=C/C(=N/S(=O)(=O)c2cccs2)c2ccccc21	NR2E3 ag-2 102 (no result: PG9 binder, NR1D1 modulator)
Cc1sc(N/N=C/c2cccnc2)nc1-c1ccc(Cl)cc1	SKN-1 block 35.3
CCCCOCCCNC(=O)C[C@H]1C[C@@]2(C(=O)OC)C(=C[C@H](C3CCCC3)O[C@@H]2C)N(Cc2ccccc2)C1=O	none (no result: SKN-1 block, NR2E3 ag-1, NR2E3 ag-2, MT1-MMP act inh)
CCCCc1oc2ccc(NS(C)(=O)=O)cc2c1C(=O)c1ccc(OCCCN(CCCC)CCCC)cc1	none (no result: PG9 binder, SKN-1 block, NR2E3 ag-1, NR2E3 ag-2, MT1-MMP act inh)
Cc1cccc(C)c1N(CC(=O)Nc1cccc(N(C)S(C)(=O)=O)c1)S(C)(=O)=O	SKN-1 block 36.9
